From ChEMBL document CHEMBL3124841, “Discovery of vinyl sulfones as a novel class of neuroprotective agents toward Parkinson's disease therapy” (J Med Chem, 2014)
The source made the active and inactive calls. No cut-off for these calls is given here.

How the values were obtained:
[1] = target: T1, Nuclear factor erythroid 2-related factor 2 (Mus musculus) (UniProt Q60795); assay: Induction of Nrf2-dependent GCLC protein expression in mouse CATH.a cells at 0.1 uM after 24 hrs by western blot analysis; format: cell-based
T1 sequence (whole entry): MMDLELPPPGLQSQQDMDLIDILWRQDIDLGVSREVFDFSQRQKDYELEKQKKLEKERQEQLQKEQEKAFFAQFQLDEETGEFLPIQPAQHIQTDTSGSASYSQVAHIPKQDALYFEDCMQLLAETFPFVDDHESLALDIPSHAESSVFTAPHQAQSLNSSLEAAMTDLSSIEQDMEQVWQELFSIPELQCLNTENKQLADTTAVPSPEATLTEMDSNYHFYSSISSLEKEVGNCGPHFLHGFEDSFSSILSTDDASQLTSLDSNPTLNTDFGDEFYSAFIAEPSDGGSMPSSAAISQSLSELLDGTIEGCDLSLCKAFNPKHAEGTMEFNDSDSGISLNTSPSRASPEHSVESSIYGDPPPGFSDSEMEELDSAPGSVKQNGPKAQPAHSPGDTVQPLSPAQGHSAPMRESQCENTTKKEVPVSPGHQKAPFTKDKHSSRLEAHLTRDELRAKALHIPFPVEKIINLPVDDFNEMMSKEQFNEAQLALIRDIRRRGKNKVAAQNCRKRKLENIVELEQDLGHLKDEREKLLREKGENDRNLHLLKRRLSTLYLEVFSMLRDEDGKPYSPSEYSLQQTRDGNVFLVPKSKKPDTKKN
Summary of the method: (§1)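 Cells (CATH.a) exposed to graded concentrations for 24 h, lysed in RIPA buffer with protease inhibitors. Equal protein separated on 10% SDS gel, blotted; primary antibodies overnight at 4 °C, HRP secondary, chemiluminescence. Densitometry normalized to β-actin. At least duplicate cultures, fold of untreated control ± SEM.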

Mus musculus [2] = species: Mus musculus; assay: Neuroprotection against BH4-induced mouse CATH.a cell death assessed as cell viability at >0.1 uM treated for 20 hrs prior to BH4 challenge for 24 hrs by LDH activity assay; format: functional
Summary of the method: (§2)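 CATH.a cells at 2.4 × 10⁴/well given graded concentrations for 20 h, then 200 μM BH4 for an additional 24 h. Medium LDH activity from NADH oxidation with pyruvate, pH 7.4, read at 340 nm over 5 min. At least duplicate cultures, % untreated control ± SEM, compared against BH4-treated group.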

[3] = target: T1, Nuclear factor erythroid 2-related factor 2 (Mus musculus); assay: Induction of Nrf2 nuclear translocation in mouse CATH.a cells after 3 hrs by western blot analysis; format: cell-based
Summary of the method: (§3)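 Mouse DAergic CATH.a cells treated at various concentrations for 3 h. Nuclei isolated by hypotonic HEPES buffer/NP-40 lysis, then nuclear proteins extracted in 400 mM NaCl HEPES buffer. Nrf2 Western blot with lamin B as nuclear marker, chemiluminescent detection, densitometry. At least duplicate cultures, expressed as fold induction over untreated control ± SEM.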

[4] = target: T1, Nuclear factor erythroid 2-related factor 2 (Mus musculus); assay: Activation of Nrf2 in mouse CATH.a cells assessed as increase in total Nrf2 protein level after 24 hrs by western blot analysis; format: cell-based
Summary of the method: (§4)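 CATH.a cells (RPMI 1640, 8% horse serum, 4% FBS, 37 °C, 5% CO2) exposed to various concentrations for 24 h. Whole-cell lysate in RIPA buffer with protease inhibitors, 10% SDS-PAGE, Nrf2 immunoblot, chemiluminescence, densitometry normalized to β-actin. At least duplicate cultures, averaged, fold of untreated control ± SEM.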

Mus musculus [5] = assay: Inhibition of motor deficits in MPTP-induced C57Bl/6 mouse parkinson's disease model assessed as time taken to turn around at 10 mg/kg/day, po for 3 days administered first dose at 24 hrs prior to first injection of 4X 20 mg/kg, ip MPTP challenge by vertical grid test (reference value: 12.4 +/-1.8 s); format: functional
[6] = target: T1, Nuclear factor erythroid 2-related factor 2 (Mus musculus); assay: Induction of Nrf2-dependent GCLC gene expression in mouse CATH.a cells at 2 uM after 6 hrs by RT-PCR analysis relative to control; format: cell-based
Summary of the method: (§5)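 CATH.a cells grown in RPMI 1640 with 8% horse serum and 4% FBS, exposed to graded concentrations for 6 h. mRNA analysed by RT-PCR with gene-specific primers, products run on 1% agarose gel, band densitometry normalized to GAPDH. At least duplicate cultures; fold induction versus untreated control ± SEM.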

[7] = target: T1, Nuclear factor erythroid 2-related factor 2 (Mus musculus); assay: Induction of Nrf2 nuclear translocation in mouse CATH.a cells at 1 uM after 3 hrs by western blot analysis; format: cell-based; summary of the method: as §3
Mus musculus [8] = species: Mus musculus; assay: Neuroprotection against BH4-induced mouse CATH.a cell death assessed as cell viability at >0.1 uM treated for 20 hrs prior to BH4 challenge for 24 hrs by ATP assay; format: functional
Summary of the method: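 CATH.a cells (2.4 × 10⁴/well) pretreated with graded concentrations for 20 h, then challenged with 200 μM BH4 for a further 24 h. Viability as cellular ATP by CellTiter-Glo luminescence. At least duplicate cultures, percent of untreated control ± SEM, compared with BH4-treated cells.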

Mus musculus [9] = assay: (§6) Neuroprotective activity against MPTP-induced neurodegeneration in C57Bl/6 mouse parkinson's disease model assessed as increase in DAergic fibers in striatum at 10 mg/kg/day, po for 3 days administered first dose at 24 hrs prior to first injection of 4X 20 mg/kg, ip MPTP challenge measured 7 days after first MPTP injection by immunohistochemistry; format: functional, organism-based
Summary of the method: (§7)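 Male C57Bl/6 mice (23−25 g, n = 10/group) dosed orally at 10 mg/kg/day for 3 days, vehicle N-methyl-2-pyrrolidone and 20% Tween 80 in saline. MPTP 4 × 20 mg/kg ip 2 h apart, starting 24 h after first oral dose. Perfusion-fixed 7 days after first MPTP; TH immunostaining, nigral cells counted and striatal fibers densitometered on five sections each, 80 μm apart. Expressed as % vehicle control ± SEM.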

Mus musculus [10] = species: Mus musculus; assay: Neuroprotection against BH4-induced mouse CATH.a cell death assessed as cell viability at 0.1 uM treated for 20 hrs prior to BH4 challenge for 24 hrs by LDH activity assay; format: functional; summary of the method: as §2
Mus musculus [11] = assay: as §6, with “neurons” for “fibers”, “SN” for “striatum”; format: functional, organism-based; summary of the method: as §7
[12] = target: T1, Nuclear factor erythroid 2-related factor 2 (Mus musculus); assay: Induction of Nrf2-dependent GCLM gene expression in mouse CATH.a cells at 2 uM after 6 hrs by RT-PCR analysis relative to control; format: cell-based; summary of the method: as §5
[13] = target: T1, Nuclear factor erythroid 2-related factor 2 (Mus musculus); assay: Induction of Nrf2-dependent HO1 protein expression in mouse CATH.a cells at 1 to 10 uM after 24 hrs by western blot analysis relative to control; format: cell-based; summary of the method: as §1
[14] = target: T1, Nuclear factor erythroid 2-related factor 2 (Mus musculus); assay: Induction of Nrf2-dependent NQO1 gene expression in mouse CATH.a cells at 1 uM after 6 hrs by RT-PCR analysis relative to control; format: cell-based; summary of the method: as §5
[15] = target: T1, Nuclear factor erythroid 2-related factor 2 (Mus musculus); assay: Activation of Nrf2 in mouse CATH.a cells assessed as increase in total Nrf2 protein level at 1 uM after 24 hrs by western blot analysis; format: cell-based; summary of the method: as §4
[16] = target: T1, Nuclear factor erythroid 2-related factor 2 (Mus musculus); assay: Induction of Nrf2-dependent GCLC gene expression in mouse CATH.a cells at 10 uM after 6 hrs by RT-PCR analysis relative to control; format: cell-based; summary of the method: as §5
[17] = target: T1, Nuclear factor erythroid 2-related factor 2 (Mus musculus); assay: Induction of Nrf2-dependent GCLM gene expression in mouse CATH.a cells at 0.1 uM after 6 hrs by RT-PCR analysis; format: cell-based; summary of the method: as §5

- Activity [1]: inactive
- Activity [3]: Dose-dependent effect
- Activity [4]: Dose-dependent effect
- fold change (FC) [6]: 1.41
- Activity [7]: Active
- fold change (FC) [12]: 1.43
- fold change (FC) [13]: 3
- fold change (FC) [14]: 1.95
- Activity [15]: Active
- fold change (FC) [16]: 2.64
- Activity [17]: inactive
SMILES: COc1ccccc1S(=O)(=O)/C=C/c1ccccc1Cl
- Activity (Mus musculus [2]): Active
- Time (Mus musculus [5]): 4 s
- Activity (Mus musculus [8]): Active
- Activity (Mus musculus [9]): Active
- Activity (Mus musculus [10]): Active
- Activity (Mus musculus [11]): Active
